Lmaj promast – reduces viability of Leishmania major promastigotes | resazurin fluorescence viability | inhibition, % at 10 µM | hit rate 9% among 200,000 | AID 1063; in the data active = inhibition above about 50%;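 also: promastigotes grown with compound for 44 hours at 28 °C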
WT yeast gro inh – growth inhibition of WT yeast, mitochondrial fusion screen; mitochondrial fusion phenotypic screen, WT strain; inhibition, % at 10 µM; hit rate 2.1% among 190,000; in the data active = inhibition above about 58%; tested in S. cerevisiae
Rad51 HR inh – Rad51 (human) homologous recombination inhibition | Q06609 | hRad51 DNA strand exchange, fluorescence dequenching | inhibition, % at 10 µM | hit rate 0.085% among 200,000;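 active = inhibition above 40% at the single screening dose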
Target sequence (Q06609 whole entry, looked up): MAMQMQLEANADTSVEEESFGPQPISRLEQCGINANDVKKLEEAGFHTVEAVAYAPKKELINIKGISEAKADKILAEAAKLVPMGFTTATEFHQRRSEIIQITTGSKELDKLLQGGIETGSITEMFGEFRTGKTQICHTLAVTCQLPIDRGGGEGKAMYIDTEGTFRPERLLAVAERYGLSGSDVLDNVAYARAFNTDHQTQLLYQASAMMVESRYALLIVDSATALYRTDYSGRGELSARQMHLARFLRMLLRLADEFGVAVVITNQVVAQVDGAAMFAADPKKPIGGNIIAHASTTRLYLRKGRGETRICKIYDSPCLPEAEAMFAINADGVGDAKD
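Test system: preformed human Rad51 ssDNA filaments; also added: Donor/quencher-labelled 47-bp dsDNA substrate; doses: 10 µM final, single point; times: 37 °C 15-min filament assembly, 30-min compound preincubation, 15-min exchange; detection: FRET fluorescence dequenching, excitation 485 nm, emission 520 nm; read-out basis: Fluorescence-based percent inhibition, control- and blank-normalised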
Calpain2 inh – blocks pig calpain II enzyme activity | inhibition, % at 16 µM | hit rate 0.37% among 220,000 | purified calpain II, fluorogenic peptide substrate, 30 min;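 active = inhibition above about 50%, limit read from the data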
PMI act satM6P – PMI (human) activation, high substrate; coupled PMI enzyme assay, resazurin fluorescence, 20 min; hits give high values; 1 = untreated enzyme, 0 = substrate-free blank; hit rate 0.34% among 190,000; activation factor at 20 µM;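 active = activation factor of 2 or more at 20 µM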
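Test system: human phosphomannose isomerase with PGI, G6PDH, diaphorase coupling enzymes; amount: 15 ng/mL PMI; incubation: enzyme reaction with compound 20 min at room temperature; technique: resorufin fluorescence (Ex 544/Em 590 nm) from resazurin via diaphorase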
PMI act – phosphomannose isomerase (human) activation | purified human PMI, coupled resazurin fluorescence, 20 min; hits give high values; 1 = vehicle control, 0 substrate-free wells | activation factor at 20 µM | hit rate 0.005% among 190,000 | AID 1214;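 active = activation factor of 2 or more at 20 µM, relative to plate controls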
Large screens that a line does not name were inactive. Hits are enriched below; roughly 9.8% of the tested compounds scored in any of these assays.

CCCCCC(=O)N/N=C(\C)c1ccc(N2CCCCC2)cc1	none (no result: Rad51 HR inh)
Fc1ccccc1COc1ccc(Br)cc1CNCc1cccnc1	none
COC(=O)c1cc(=O)n(Cc2ccc3c(c2)OCO3)c(=Nc2ccccc2)s1	Lmaj promast 81.5
CC(C)=CCC/C(C)=C/COc1ccc2ccc(=O)oc2c1	WT yeast gro inh 61
Cc1ccc2nc(CSc3nnc(Nc4ccccc4F)s3)cc(=O)n2c1	none
COC(=O)c1cc(NC(=O)CC2SC(=Nc3ccccc3)N(CCc3c[nH]c4ccccc34)C2=O)cc(C(=O)OC)c1 (stereo not drawn)	Lmaj promast 99.2
O=C1CC(/C=C/c2ccccc2)=Nc2ccccc2N1	Lmaj promast 84
Cc1ccc(S(=O)(=O)Nc2ccc(C(=O)OCC(=O)N(CCC#N)c3ccccc3)cc2)cc1C	none
Fc1ccc(NC(=S)N2CCOCC2)cc1Cl	none (no result: Rad51 HR inh)
O=C(/C=C/c1ccccc1)NC(NC(=S)Nc1cccc(O)c1)C(Cl)(Cl)Cl (stereo not drawn)	Lmaj promast 93
O=C(O)c1ccc(-c2nc(-c3ccccc3)c(-c3cccs3)[nH]2)cc1	none (no result: Lmaj promast, WT yeast gro inh, PMI act satM6P, PMI act)
Cc1cccc(NC2=Nc3ccccc3N3C2=Nc2c(c(C)nn2-c2ccccc2)C3c2ccc(O)c(O)c2)c1 (stereo not drawn)	none
COc1ccc(CCNC(=O)CC(NC(=O)c2ccccc2Cl)c2ccccc2)cc1 (stereo not drawn)	Lmaj promast 75
COc1ccc(N(C(=O)c2ccco2)S(=O)(=O)c2ccccc2)cc1	none
Cc1ccc(C)c(NC(=O)C(=O)NCCc2c[nH]c3ccccc23)c1	none
O=c1cc(Nc2ccc3c(c2)OCCO3)[nH]c(=O)n1-c1ccc(Br)cc1	none
Cc1ccc(S(=O)(=O)NNC(=O)c2cc3cc4ccccc4nc3s2)cc1	Lmaj promast 92.1
C=CCn1c(Sc2nc(C)cs2)nc2c1c(=O)[nH]c(=O)n2C	Calpain2 inh 53 (no result: Rad51 HR inh)
CCc1ccc(C(=O)N2CCC(c3nc4ccccc4s3)CC2)cc1	Lmaj promast 87
CC1=CC(=O)C(C(C)C)=C/C1=N\OC(=O)c1cccc2nc(C)oc12	Lmaj promast 96
C=CCn1c(SCC(=O)NC23CC4CC(CC(C4)C2)C3)nc2cc(C(=O)O)ccc2c1=O	none
Cc1nc(Sc2nnnn2C)c2c3c(sc2n1)CCC3	none
CC(c1cccnc1)N(C(=O)Nc1ccccc1)C1CCCCC1 (stereo not drawn)	Lmaj promast 78
COc1cc(OC)cc(C(=O)Oc2c(CN3CCOCC3)cc(Cl)c3cccnc23)c1	none (no result: Lmaj promast, WT yeast gro inh, PMI act satM6P, PMI act)
Cc1ccc(C)c(NC(=S)NC(NC(=O)OCc2ccccc2)C(Cl)(Cl)Cl)c1 (stereo not drawn)	Lmaj promast 58 (no result: Rad51 HR inh)
CCc1cccc(C)c1NC(=O)CSc1nnc(-c2cc3cc(Br)ccc3o2)n1CC	Calpain2 inh 55.4
CC(=O)Nc1ccc(S(=O)(=O)Nc2nc3ccccc3nc2Nc2ccc(O)cc2)cc1	none (no result: Lmaj promast, WT yeast gro inh, PMI act satM6P, PMI act)
CCOC(=O)c1cc(-c2cccs2)nc2c1c(C)nn2-c1ccccn1	WT yeast gro inh 68.6
COC(=O)c1cnn(-c2ccc(F)cc2F)c1/C=N/NC(N)=S	none (no result: Lmaj promast, WT yeast gro inh, Rad51 HR inh, PMI act satM6P, PMI act)
Cc1nc(SCc2c(F)cccc2Cl)n[nH]1	none
O=C(NCc1cccnc1)c1ccc(CN2CCc3ccccc3C2)cc1	Lmaj promast 63.0 (no result: Rad51 HR inh)
COc1nccc(-c2ccc(F)cc2)c1C#N	none
Cc1ccc(/C(N)=N/OC(=O)c2ccc(Cl)cc2Cl)cc1	Lmaj promast 85
COc1ccc(C(=O)Sc2ccc(Cl)cc2)cc1OC	Lmaj promast 54 (no result: Rad51 HR inh)
O=C(OC1CCCCC1)c1ccc(NC(=O)C2CCCCC2)cc1	Lmaj promast 87.2
Cc1ccc(Nc2ncnc(N)n2)cc1	none
COc1cccc(NC(=S)N(CCN(C)C)C(C)c2ccncc2)c1 (stereo not drawn)	none (no result: Lmaj promast, WT yeast gro inh, PMI act satM6P, PMI act)
COc1cc(/C=N/NC(=O)c2cccnc2)ccc1OS(=O)(=O)c1cc(C)ccc1C	Lmaj promast 97
CC1=NN(C(=O)c2cc(C)nn2C)C(O)(C(F)(F)F)C1 (stereo not drawn)	none
